# Measurements from PubChem BioAssay AID624368 (Broad Institute, 2012).
# The source made the active and inactive calls.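 How the source made its calls: active means viability drop with AC50 at most twice the sample's highest valid dose; inconclusive means flat curve with moderate loss, or a poor fit; inactive means the rest.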
# Tested on: not listed separately
# Assay: viability of MITF-independent A375 cells – cell-based, CellTiter-Glo luminescence, dry powder, set 5, counter-screen for MITF inhibitor project, dose response (AID 624368)
# Settings: A375 viability, CellTiter-Glo ATP luminescence, 24 h; at 35 µM (top of the series)
# In short: (§1)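 Signal: ATP luminescence, CellTiter-Glo | System: MITF-independent A375 melanoma cells | Amount: 3000 cells per well | Incubation: 24 h compound exposure, 37 °C | Medium: Phenol red-free DMEM, 10% FBS | Compound: Pinned multi-dose series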
row,SMILES,"activity change, negative = cytotoxicity"
1,NC1=C(c2ccc(OC(F)(F)F)cc2)C(=O)c2ccccc2C1=O,-3.65% (inactive)
2,O=C1C=C(NS(=O)(=O)c2ccc(Br)cc2)C(=O)c2ccccc21,2.29% (inactive)
3,O=C1C(Nc2ccccc2)=C(NS(=O)(=O)c2ccccc2[N+](=O)[O-])C(=O)c2ccccc21,-2.72% (inactive)
4,CNC1=CC(=O)c2ccccc2C1=O,3.5% (inactive)
5,NC1=C(NS(=O)(=O)c2ccc(Br)s2)C(=O)c2ccccc2C1=O,3.75% (inactive)
6,O=C1C(NS(=O)(=O)c2ccccc2)=C(N2CCCCC2)C(=O)c2ccccc21,0.773% (inactive)
7,CCN1CCN(C2=C(NS(=O)(=O)c3ccc(Br)cc3)C(=O)c3ccccc3C2=O)CC1,8.86% (inactive)
8,O=C1C(NS(=O)(=O)c2ccccc2)=C(N2CCOCC2)C(=O)c2ccccc21,-1.41% (inactive)

# Tested on: A375 viability, CellTiter-Glo ATP luminescence, 24 h
# Assay: as above
# Settings: not given
# In short: as §1
row,SMILES,AC50
1,CN1CCN(C2=C(NC(=O)c3ccc(Br)cc3)C(=O)c3ccccc3C2=O)CC1,32.2 µM
2,O=C1C(NS(=O)(=O)c2cccs2)=C(c2ccccc2)C(=O)c2ccccc21,> 70 µM (inactive)
3,COC1=C(NS(=O)(=O)c2ccc(Br)cc2)C(=O)c2ccccc2C1=O,> 70 µM (inactive)
4,C=CCNC1=C(N(C)C(C)=O)C(=O)c2ccccc2C1=O,23 µM
5,O=C(CNc1cccc2ccccc12)N/N=C/c1ccc([N+](=O)[O-])o1,> 70 µM (inactive)
6,COC1=C(Nc2ccccc2)C(=O)c2ccccc2C1=O,> 70 µM (inactive)
7,CCN(CC)CCNC1=C(Nc2ccccc2)C(=O)c2ccccc2C1=O,> 70 µM (inactive)
8,C[C@@H](NC1=C(Nc2ccccc2)C(=O)c2ccccc2C1=O)c1ccccc1,> 70 µM (inactive)
9,CN1CCN(C2=C(NS(=O)(=O)c3ccc(Br)s3)C(=O)c3ccccc3C2=O)CC1,> 70 µM (inactive)
10,CCN(CC)CCCNC1=C(Nc2ccccc2)C(=O)c2ccccc2C1=O,> 70 µM (inactive)
11,CC1CCN(CC(CS(=O)(=O)c2ccc([N+](=O)[O-])cc2)N2CCC(C)CC2)CC1 (configuration not stated),> 70 µM (inactive)
12,NC1=C(c2ccccc2)C(=O)c2ccccc2C1=O,> 70 µM (inactive)
13,O=C1C(NS(=O)(=O)c2ccccc2)=C(c2ccccc2)C(=O)c2ccccc21,> 70 µM (inactive)
14,Cc1nc2ccccc2n1/N=C/c1ccc([N+](=O)[O-])s1,> 70 µM (inactive)
15,NC1=C(NC(=O)c2ccccc2)C(=O)c2ccccc2C1=O,> 70 µM (inactive)
16,CN1CCN(C2=C(Nc3ccccc3)C(=O)c3ccccc3C2=O)CC1,> 70 µM (inactive)
17,O=C1C(Nc2ccccc2)=C(N2CCOCC2)C(=O)c2ccccc21,> 70 µM (inactive)
18,CCN1CCN(C2=C(NS(=O)(=O)c3ccc(Br)s3)C(=O)c3ccccc3C2=O)CC1,> 70 µM (inactive)
19,COC1=C(NS(=O)(=O)c2cccs2)C(=O)c2ccccc2C1=O,> 70 µM (inactive)
20,NC1=CC(=O)c2ccccc2C1=O,> 70 µM (inactive)
21,COC1=C(NS(=O)(=O)c2ccccc2)C(=O)c2ccccc2C1=O,> 70 µM (inactive)
22,O=C1C(NS(=O)(=O)c2ccc(Br)s2)=C(N2CCOCC2)C(=O)c2ccccc21,> 70 µM (inactive)

row,SMILES,AC50
1,C=CCNC1=C(Cl)C(=O)c2ccccc2C1=O,> 70 µM (inactive)
2,NC1=C(NS(=O)(=O)c2ccc(Br)cc2)C(=O)c2ccccc2C1=O,> 70 µM (inactive)
3,O=C(NC1=C(c2ccccc2)C(=O)c2ccccc2C1=O)c1ccco1,29.1 µM
4,CC(=O)N(C)C1=C(N2CCN(C)CC2)C(=O)c2ccccc2C1=O,24.3 µM
5,NC1=C(NS(=O)(=O)c2ccccc2)C(=O)c2ccccc2C1=O,> 70 µM (inactive)
6,O=C1C(NS(=O)(=O)c2cccs2)=C(N2CCCCC2)C(=O)c2ccccc21,> 70 µM (inactive)
7,Cc1ccc(C(=O)NC2=C(c3ccccc3)C(=O)c3ccccc3C2=O)o1,32 µM
8,O=C(NC1=C(N2CCOCC2)C(=O)c2ccccc2C1=O)c1ccc(Br)cc1,> 70 µM (inactive)
9,COc1ccc(S(=O)(=O)N(C(C)=O)c2ccc(OC(C)=O)c3ccccc23)cc1[N+](=O)[O-],> 70 µM (inactive)
10,CCN1CCN(C2=C(NC(=O)c3ccc(Br)cc3)C(=O)c3ccccc3C2=O)CC1,28 µM
11,O=C1C=C(NS(=O)(=O)c2cccs2)C(=O)c2ccccc21,> 70 µM (inactive)
12,O=C1C(Nc2ccccc2)=C(N2CCCCC2)C(=O)c2ccccc21,> 70 µM (inactive)
13,O=C(NC1=C(N2CCCCC2)C(=O)c2ccccc2C1=O)c1ccc(Br)cc1,> 70 µM (inactive)
14,O=C1C=C(Nc2ccccc2)C(=O)c2ccccc21,> 70 µM (inactive)
15,O=C1C=C(NS(=O)(=O)c2ccccc2)C(=O)c2ccccc21,> 70 µM (inactive)
16,O=C(NC1=C(N2CCSCC2)C(=O)c2ccccc2C1=O)c1ccc(Br)cc1,> 70 µM (inactive)
17,O=C1C(NS(=O)(=O)c2ccc(Br)s2)=C(N2CCSCC2)C(=O)c2ccccc21,> 70 µM (inactive)
18,C=CCNC1=C(Nc2ccccc2)C(=O)c2ccccc2C1=O,> 70 µM (inactive)
19,O=C1C(Nc2ccccc2)=C(N2CCSCC2)C(=O)c2ccccc21,> 70 µM (inactive)
20,O=C1C(Nc2ccccc2)=C(c2ccccc2)C(=O)c2ccccc21,> 70 µM (inactive)
21,NC1=C(NS(=O)(=O)c2cccs2)C(=O)c2ccccc2C1=O,> 70 µM (inactive)
22,O=C1C(NS(=O)(=O)c2ccc(Br)s2)=C(N2CCCCC2)C(=O)c2ccccc21,> 70 µM (inactive)
